Published values gathered from unrelated publications.
Lines come from different studies, so protocols differ.
Target: Mitogen-activated protein kinase 8 (MAPK8, Homo sapiens, UniProt P45983)

SMILES	read-out	method	concentration	remaining binding
CN(C)c1nccc(-c2cnc3ncccn23)n1	binding	competition with immobilised ligand	1 µM	59%
NS(=O)(=O)c1cc(NC(=O)Cc2ccccc2)ccc1Oc1cccc(Cl)c1	cell-free assay	competition with immobilised ligand	1 µM	69%
O=C(NCCCN1CCOCC1)c1ccc(Nc2nccc(-c3cc4ccccc4s3)n2)cc1	binding	competition with immobilised ligand	1 µM	9.8%
C[C@H](NC(=O)c1cnc2n1[C@](C)(Cc1ccc(C#N)cc1)C(=O)N2c1cc(Cl)c(F)c(Cl)c1)C(=O)NC1(c2ccccn2)CC1	cell-free assay	competition with immobilised ligand	1 µM	81%
C[C@@H]1CCN(c2nccc(-c3cnn4ncccc34)n2)C1	binding	competition with immobilised ligand	1 µM	23%
COc1cnc(Nc2cccc(S(N)(=O)=O)c2)nc1N1CCN(c2ccccc2)C(=O)C1	binding	competition with immobilised ligand	1 µM	76%
Nc1ncc2c(n1)-c1c([nH]c3ccc(C#CC4CC4)cc13)CCCC2	binding	competition with immobilised ligand	1 µM	66%
O=C(c1ccc(Nc2nccc(-c3cc4ccccc4s3)n2)cc1)N1CCC(N2CCCC2)CC1	binding	competition with immobilised ligand	1 µM	2.4%
O=c1nc(-c2ccccn2)sc2ccccc12	binding	competition with immobilised ligand	1 µM	100%
Cc1cnn2ncc(-c3ccnc(N(C)C)n3)c2c1	binding		1 µM	67%
COCCOc1nc(-c2ccc(Cl)nc2)nc2c1CN(C(=O)c1ncn3ccccc13)CC2	cell-free assay	competition with immobilised ligand	0.1 µM	100%
CN(C)c1ncc(F)c(-c2cnn3ncccc23)n1	binding	competition with immobilised ligand	1 µM	76%
O=C(O)c1cc(-c2ccc(C3CCNCC3)cc2)c2ccc(-c3ccc(C(F)(F)F)cc3)cc2c1	cell-free assay	competition with immobilised ligand	1 µM	100%
N[C@H]1CCN(c2nccc(-c3cnn4ncccc34)n2)C1	binding	competition with immobilised ligand	1 µM	85%
COc1ncc2cc3ccccc3nc2c1C#N	cell-free assay	competition with immobilised ligand	5 µM	100%
CCC(=O)N[C@@H]1CC[C@H](C(=O)N(C)c2ccc(-c3nc4ccccc4o3)cc2)C1	cell-free assay	competition with immobilised ligand	1 µM	53%
C[C@@H]1CN(c2ccc3ncc(-c4ccc5[nH]nc(C6CC6)c5c4)n3n2)C[C@H](C)O1	binding	competition with immobilised ligand	50 nM	80%
N#Cc1ccccc1CSc1nnc2c(n1)[nH]c1ccccc12	binding	competition with immobilised ligand	10 µM	96%
COc1ccnn2ncc(-c3ccnc(N(C)C)n3)c12	binding		1 µM	75%
CCN1CCN(Cc2ccc(C(=O)Nc3ccc(C)c(Oc4ccc5c(c4)CC(=O)N5)c3)cc2C(F)(F)F)CC1	binding	competition with immobilised ligand	1 µM	82%
CN(CCCC(F)(F)F)c1nccc(-c2cnn3ncccc23)n1	binding	competition with immobilised ligand	1 µM	100%
O=C(NCCCN1CCOCC1)c1ccc(Nc2ncc(Cl)c(-c3ccc(Cl)s3)n2)cc1	binding	competition with immobilised ligand	1 µM	2.5%
CC(=O)N1CCC(c2ccc(C(=O)NC(=N)N)cc2C(F)(F)F)CC1	cell-free assay	competition with immobilised ligand	1 µM	73%
O=C(NCC1CCOCC1)c1n[nH]cc1NC(=O)c1c(F)cccc1F	binding	competition with immobilised ligand	1 µM	16%
